ChEMBL document CHEMBL4725282, “Discovery of a Conformationally Constrained Oxazolidinone with Improved Safety and Efficacy Profiles for the Treatment of Multidrug-Resistant Tuberculosis” (J Med Chem, 2020)

Key:
[1] = Toxicity in male Sprague-Dawley rat assessed as histopathological changes at 50 to 450 mg/kg/day, po administered for 4 weeks measured post last dose; assay type: organism-based; settings: in vivo, 672 h, dose 50-450 mg/kg/day
[2] = Toxicity in female Sprague-Dawley rat assessed as ophthalmic changes at 50 to 450 mg/kg/day, po administered for 4 weeks measured within 7 days of post last dose; assay type: organism-based; settings: in vivo, 672 h, dose 50-450 mg/kg/day
How it was run: (§1)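 SD rats, 6-7 weeks old (96 in total), split into vehicle, 50, 150 and 450 mg/kg/day groups of 12 females and 12 males each, given oral doses once daily for 4 weeks, then 2 weeks of recovery. Mortality, body weight, food intake, eyes, urine and neuropsychic signs were observed. Organ and bone marrow histopathology was done on 8 rats per sex per group after the last dose and on the remaining 4 per sex after 14 days of recovery.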

[3] = Genotoxicity in CHO-WBL cells assessed as chromosome aberration at 20 to 150 ug/ml measured after 20 hrs in presence of S9 fraction by Giemsa staining based; assay type: toxicity, subcellular, Cricetulus griseus; settings: chinese hamster, s9, 20 h, dose 20-150 µg/ml
How it was run: (§2)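 CHO-WBL cells in McCoy's 5A with 10% FBS, seeded 20-24 h before treatment. Compound in DMSO, with or without serum-free S-9 mix. Treatment either 3 h, then HBSS wash and 17 h further culture, or 20 h; harvest at 20 h from treatment start. Colcemid 0.1 μg/mL for the final 2 h, hypotonic KCl, methanol:acetic acid fixation, Giemsa stain. 300 metaphases per concentration (150 per duplicate flask) scored.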

[4] = Clearance in Balb/c mouse at 2.5 mg/kg, iv by LC-MS/MS analysis; assay type: ADME, organism-based; settings: in vivo
How it was run: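 Female BALB/c mice (20–25 g), five per route. Oral dose 25 mg/kg in 0.5% carboxymethyl cellulose; i.v. dose 2.5 mg/kg in 10% DMSO/physiological saline. Blood sampled 5 min–72 h after p.o. and 2 min–48 h after i.v. Analyte quantified by LC/MS/MS (ESI positive, C18, isocratic methanol/water). Parameters from non-compartmental analysis.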

[5] = Toxicity in male Sprague-Dawley rat assessed as change in hemoglobin count at 50 mg/kg/day, po administered for 4 weeks followed by 2 week recovery period (Rvb =144 +/- 5 g/L); assay type: organism-based; settings: in vivo, 672 h
[6] = Half life in CD-1 mouse hepatocytes at 2 uM by LC-MS/MS analysis; assay type: ADME, cell-based, Hepatocyte
How it was run: (§3)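 Hepatocytes (male CD-1 mouse, male SD rat, male beagle dog, male cynomolgus monkey, pooled human), final 1 μM compound and 1 million cells/mL, made by mixing 2 μM compound with 2 million cells/mL. Incubated at 37 °C in a CO2 incubator; sampled at 0, 15, 30, 60, 90 and 120 min. Quenched with methanol/ACN containing 0.1% formic acid. Parent remaining measured by LC-MS/MS.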

[7] = Genotoxicity in CHO-WBL cells assessed as chromosome aberration at 20 to 150 ug/ml incubated for 3 hrs followed by compound washout and measured after 17 hrs in presence of S9 fraction by Giemsa staining based; assay type: toxicity, subcellular, Cricetulus griseus; settings: chinese hamster, s9, 3 h, dose 20-150 µg/ml; how it was run: as §2
[8] = Toxicity in male Sprague-Dawley rat assessed as abnormalities in urine at 50 to 450 mg/kg/day, po administered for 4 weeks measured within last 7 days of treatment period; assay type: organism-based; settings: in vivo, 672 h, dose 50-450 mg/kg/day; how it was run: as §1
[9] = Toxicity in male Sprague-Dawley rat assessed as change in mean platelet volume at 150 mg/kg/day, po administered for 4 weeks followed by 2 week recovery period (Rvb =7.0 +/- 0.4 fL); assay type: organism-based; settings: in vivo, 672 h
[10] = Toxicity in female Sprague-Dawley rat assessed as histopathological changes at 50 to 450 mg/kg/day, po administered for 4 weeks measured post last dose; assay type: organism-based; settings: in vivo, 672 h, dose 50-450 mg/kg/day; how it was run: as §1
[11] = Toxicity in female Sprague-Dawley rat assessed as ophthalmic changes at 50 to 450 mg/kg/day, po administered for 4 weeks followed by 2 week recovery period; assay type: organism-based; settings: in vivo, 1008 h, dose 50-450 mg/kg/day, time 6 weeks; how it was run: as §1
[12] = Toxicity in male Sprague-Dawley rat assessed as change in neutrophil level at 150 mg/kg/day, po administered for 4 weeks followed by 2 week recovery period (Rvb =15.9 +/- 3.4 %); assay type: organism-based; settings: in vivo, 672 h
[13] = Toxicity in female Sprague-Dawley rat assessed as ophthalmic changes at 50 to 450 mg/kg/day, po administered for 4 weeks measured post last dose; assay type: organism-based; settings: in vivo, 672 h, dose 50-450 mg/kg/day; how it was run: as §1
[14] = Toxicity in male Sprague-Dawley rat assessed as change in hematocrit level at 50 mg/kg/day, po administered for 4 weeks followed by 2 week recovery period (Rvb =45.2 +/- 1.7 %); assay type: organism-based; settings: in vivo, 672 h
[15] = Toxicity in female Sprague-Dawley rat assessed as change in mean corpuscular volume at 150 mg/kg/day, po administered for 4 weeks followed by 2 week recovery period (Rvb =56.1 +/- 0.8 fL); assay type: organism-based; settings: in vivo, 672 h
[16] = Half life in cynomolgus monkey hepatocytes at 2 uM by LC-MS/MS analysis; assay type: ADME, cell-based, Macaca fascicularis, Hepatocyte; how it was run: as §3
[17] = Toxicity in male Sprague-Dawley rat assessed as change in mean corpuscular hemoglobin at 450 mg/kg/day, po administered for 4 weeks followed by 2 week recovery period (Rvb =18.3 +/- 0.4 pg); assay type: organism-based; settings: in vivo, 672 h
[18] = Toxicity in male Sprague-Dawley rat assessed as change in white blood cell count at 150 mg/kg/day, po administered for 4 weeks followed by 2 week recovery period (Rvb =6.12 +/- 1.10 10^9/L); assay type: organism-based; settings: in vivo, 672 h
How it was run: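 SD rats aged 6-7 weeks, 24 per group (12 female, 12 male): vehicle, 50, 150 or 450 mg/kg/day given orally once daily for 4 weeks, then 2-week recovery. 8 per sex per group dissected after the last dose and 4 per sex after 14-day recovery. Hematology included WBC count, reported as mean ± SD (n = 12), compared with vehicle.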

[19] = Apparent permeability in human Caco-2 cells at 50 uM after 1 hr by UPLC analysis; assay type: ADME, cell-based
How it was run: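 Caco-2 monolayers on Transwells, cultured 21 days, TEER required >500 Ω×cm². Compound at 50 μM added apically, 1 h at 37 °C. Transported compound quantified by UPLC. Papp = (dQ/dt)/(C0×A).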

[20] = Toxicity in male Sprague-Dawley rat assessed as body weight loss at 50 to 450 mg/kg/day, po administered for 4 weeks measured at 1 week interval; assay type: organism-based; settings: in vivo, 672 h, dose 50-450 mg/kg/day; how it was run: as §1
[21] = Toxicity in male Sprague-Dawley rat assessed as effect on food consumption at 50 to 450 mg/kg/day, po administered for 4 weeks measured at 1 week interval; assay type: organism-based; settings: in vivo, 672 h, dose 50-450 mg/kg/day
[22] = Toxicity in female Sprague-Dawley rat assessed as histopathological changes in bone marrow at 450 mg/kg/day, po administered for 4 weeks followed by 2 week recovery period; assay type: organism-based; settings: in vivo, 672 h; how it was run: as §1
[23] = Toxicity in female Sprague-Dawley rat assessed as change in hematocrit level at 50 mg/kg/day, po administered for 4 weeks followed by 2 week recovery period (Rvb =41.1 +/- 1.4 %); assay type: organism-based; settings: in vivo, 672 h
[24] = Toxicity in female Sprague-Dawley rat assessed as change in reticulocyte level at 150 mg/kg/day, po administered for 4 weeks followed by 2 week recovery period (Rvb =2.85 +/- 0.53 %); assay type: organism-based; settings: in vivo, 672 h
[25] = Toxicity in female Sprague-Dawley rat assessed as change in lymphocyte level at 450 mg/kg/day, po administered for 4 weeks followed by 2 week recovery period (Rvb =76.9 +/- 4.6 %); assay type: organism-based; settings: in vivo, 672 h

For CC(=O)NC[C@@H]1OC(=O)N2c3cc(F)c(N4CCSCC4)cc3OC[C@@H]12, the Activity [1] was “Non-Toxic”, the Activity [2] was “Non-Toxic” and the Activity [3] was “Non-Toxic”. The clearance [4] was 36.5 mL/min/kg, the Activity [5] was 136 g/L and the half-life at 2 µM [6] was 1.27 h. The Activity [7] was “Non-Toxic”, the Activity [8] was “Non-Toxic” and the Activity [9] was 7 fL. The Activity [10] was “Non-Toxic”, the Activity [11] was “Non-Toxic” and the Activity [12] was 17%. The Activity [13] was “Non-Toxic”, the Activity [14] was 43.5% and the Activity [15] was 56.6 fL. For the same compound, the half-life at 2 µM [16] was 5.25 h, the Activity [17] was 18.7 pg and the Activity [18] was 6.11 10^9/L. For the same compound, the Papp at 1 h, 50 µM [19] was 67.6 ×10⁻⁶ cm/s, the Activity [20] was “Non-Toxic” and the Activity [21] was “Non-Toxic”. The Activity [22] was “Non-Toxic”, the Activity [23] was 38.7% and the Activity [24] was 2.89%. For the same compound, the Activity [25] was 83.7%.
